pIC50: −log10 of the molar value.
How the values were obtained:
[1] = biological target: RAC-alpha serine/threonine-protein kinase (Homo sapiens, UniProt P31749); assay: Inhibition of recombinant AKT1 (unknown origin) using serine/threonine 06 peptide as substrate after 1 hr by FRET based Z'-LYTE assay
Summary of the method: (§1)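 Run with a commercial Z'-LYTE kit, a FRET read-out of the kinase phosphorylating a peptide substrate. It detects functional inhibition of kinase activity regardless of mechanism.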

[2] = biological target: cAMP-dependent protein kinase catalytic subunit alpha (Homo sapiens, UniProt P17612); assay: Inhibition of PKAalpha (unknown origin) using serine/threonine 01 peptide as substrate after 1 hr by FRET based Z'-LYTE assay; summary of the method: as §1

Sequence of RAC-alpha serine/threonine-protein kinase (P31749 whole entry): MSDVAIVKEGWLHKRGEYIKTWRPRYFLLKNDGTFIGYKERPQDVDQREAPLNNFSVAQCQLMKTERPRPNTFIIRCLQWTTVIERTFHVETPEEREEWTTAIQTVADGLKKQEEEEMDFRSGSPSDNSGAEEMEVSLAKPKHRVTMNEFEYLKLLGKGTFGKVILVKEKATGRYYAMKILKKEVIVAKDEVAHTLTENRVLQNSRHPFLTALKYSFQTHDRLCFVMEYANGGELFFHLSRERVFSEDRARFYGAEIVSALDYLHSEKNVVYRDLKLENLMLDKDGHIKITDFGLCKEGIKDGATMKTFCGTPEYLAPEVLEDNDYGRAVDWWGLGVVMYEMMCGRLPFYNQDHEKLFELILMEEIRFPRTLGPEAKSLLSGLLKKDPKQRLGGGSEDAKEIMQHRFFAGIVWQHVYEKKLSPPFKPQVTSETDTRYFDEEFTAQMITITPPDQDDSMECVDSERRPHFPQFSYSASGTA

Row | Structure (SMILES) | pIC50 [1] | pIC50 [2]
1 | C=CC(=O)c1ccccc1 | 4.91 | < 4.00
2 | O=C1C[C@@H](O)[C@@H](C2=CC(=O)c3ccccc3C2=O)O1 | 5.53 | 6.37
3 | COC/C=C/C(=O)c1ccccc1 | 4.30 | < 4.00
4 | C[C@H]1O[C@@H]2CC(=O)O[C@@H]2C2=C1C(=O)c1ccccc1C2=O | 6.55 | < 4.00
5 | COC(=O)CC/C=C/C(=O)c1ccccc1 | 4.86 | < 4.00
